{
  "source": "paper PMC4094229",
  "about": "(European journal of medicinal chemistry, 2013)",
  "key": {"MCF-10A cells": {"system": "MCF-10A cells", "assay": "MTT cell viability assay, normal breast MCF-10A", "format": "cell-based, human"}, "MDA-MB-231 cells": {"system": "MDA-MB-231 cells", "assay": "Cell cycle distribution", "format": "cell-based, human", "details": "24 h"}, "MCF-7 cells [1]": {"system": "MCF-7 cells", "assay": "Cell cycle distribution", "format": "cell-based, human", "details": "24 h"}, "[2]": {"system": "human breast cancer cell lines (MCF-7 and MDA-MB-231)", "assay": "MTT assay, activity against cancer cells", "format": "cell-based", "details": "72 h, up to 50 μM", "method_in_brief": "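ATCC cells were used. MCF-7 was grown in DMEM with 10% FBS, insulin, pyruvate and NEAA; MDA-MB-231 in DMEM with 10% FBS, NEAA and L-glutamine. Cells were seeded at 3×10³/well and exposed 72 h to 0, 1, 5, 10, 25, 50 μM, with a DMSO vehicle. MTT (5 mg/mL stock) was added for 2–4 h at 37°C; formazan was dissolved in DMSO and read at A570. Viability = mean OD treated/DMSO control; IC50 from three separate experiments.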"}, "MCF-7 cells [3]": {"system": "MCF-7 cells", "assay": "MTT cell viability assay, MCF-7", "format": "cell-based", "details": "Homo sapiens, MCF7, 72 h, read-out: IC50 MCF-7, MTT, 72 h, 1-50 μM"}},
  "data": [
    {"smiles": "C=C1C(=O)O[C@H]2C[C@H](C)[C@@]34C[C@@]5(C(=O)O[C@H]6C[C@@H](C)[C@@H]7[C@@H](OC(C)=O)C[C@H](O)[C@@]7(C)C[C@@H]65)[C@@H](C(C)=C3C[C@H]12)[C@@H]4O", "note": "[Compound 1, Lineariifolianoid E]", "values": [
      {"measurement": "toxicity to MCF-10A cells", "setting": "MCF-10A cells; normal breast cell line", "value": "low toxicity"},
      {"measurement": "effect on cell cycle progression", "setting": "MDA-MB-231 cells; MDA-MB-231, 0, 1, 2.5 μM", "value": "dose-dependent cell cycle arrest in both S and G2/M phase"},
      {"measurement": "cell cycle arrest at 2.5 μM", "setting": "MDA-MB-231 cells; MDA-MB-231, 2.5 μM", "value": "significant increase in the number of cells in both S and G2/M phases"},
      {"measurement": "effect on cell cycle progression", "setting": "MCF-7 cells [1]; MCF-7, 0, 1, 2.5 μM", "value": "dose-dependent cell cycle arrest in the G2/M phase"},
      {"measurement": "cell cycle arrest at 2.5 μM", "setting": "MCF-7 cells [1]; MCF-7, 2.5 μM", "value": "a majority of the MCF-7 cells were arrested in the G2/M phase"}
    ]},
    {"smiles": "C=C1C(=O)O[C@H]2C[C@H](C)[C@H]3[C@@H](O)C[C@@](C)(O)[C@@]34O[C@H]4[C@H]12", "note": "[Compound 6, 5α,6α-epoxy-2α,4α-dihydroxy-1β-guai-11(13)-en-12,8α-olide]", "values": [
      {"measurement": "activity against cancer cells", "setting": "[2]", "value": "did not show visible activity"}
    ]},
    {"smiles": "C=C1C(=O)O[C@@H]2CC(C)=C3[C@@H](OC(C)=O)C[C@@](C)(O)[C@@H]3[C@@H](O)[C@H]12", "note": "[Compound 7, 6α-hydroxyinuchinenolide B]", "values": [
      {"measurement": "activity against cancer cells", "setting": "[2]", "value": "did not show visible activity"}
    ]},
    {"smiles": "CC(=O)O[C@H]1C=C(CCO)[C@@H](C)C[C@H]2OC(=O)[C@@H](C)[C@@H]12", "note": "[Compound 9, 6β-acetoxysundiversifolide]", "values": [
      {"measurement": "activity against cancer cells", "setting": "[2]", "value": "did not exhibit any noticeable activity"}
    ]},
    {"smiles": "C=C1C(=O)O[C@@H]2CC(C)=C3[C@@H](C[C@H]12)[C@](C)(O)C[C@@H]3O", "note": "[Compound 10, deacetylinuchinenolide B]", "values": [
      {"measurement": "activity against cancer cells", "setting": "[2]", "value": "did not show visible activity"}
    ]},
    {"smiles": "C[C@@H]1C2=C[C@H]3[C@@H](C[C@@]2(C)CC[C@@H]1O)OC(=O)[C@@H]3C", "note": "[Compound 15, 3β-hydroxy-11α,13-dihydroalantolactone]", "values": [
      {"measurement": "activity against cancer cells", "setting": "[2]", "value": "did not exhibit any noticeable activity"}
    ]},
    {"smiles": "COc1cccc2c1C(=O)c1c(O)c3c(c(O)c1C2=O)C[C@@](O)(C(=O)CO)C[C@@H]3O[C@H]1C[C@H](N)[C@H](O)[C@H](C)O1", "note": "[Doxorubicin]", "values": [
      {"measurement": "IC50", "setting": "MCF-7 cells [3]", "value": "700 ± 60", "unit": "nM"}
    ]},
    {"smiles": "CC(=O)O[C@H]1C(=O)[C@@]2(C)[C@H]([C@H](OC(=O)c3ccccc3)[C@]3(O)C[C@H](OC(=O)[C@H](O)[C@@H](NC(=O)c4ccccc4)c4ccccc4)C(C)=C1C3(C)C)[C@]1(OC(C)=O)CO[C@@H]1C[C@@H]2O", "note": "[Paclitaxel, reference compound]", "values": [
      {"measurement": "IC50", "setting": "MCF-10A cells; Homo sapiens, MCF-10A, 72 h, read-out: IC50 MCF-10A", "value": "427 ± 55.4", "unit": "nM"}
    ]}
  ]
}
